Among the data in PubChem BioAssay AID1027 (Sanford-Burnham Center for Chemical Genomics, 2008) are activation factor values, retold here.

SMILES strings stand for the structures. The campaign covered roughly 200,000 compounds. Fewer than 10 were called active.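 The calls were made as follows: active = luciferase activation factor, scaled between plate controls, of at least 2 with compound at 10 µM; inactive = the rest.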 Only a sample is shown.

Luciferin 4-monooxygenase (Photinus pyralis), sequence (P08659 whole entry, looked up): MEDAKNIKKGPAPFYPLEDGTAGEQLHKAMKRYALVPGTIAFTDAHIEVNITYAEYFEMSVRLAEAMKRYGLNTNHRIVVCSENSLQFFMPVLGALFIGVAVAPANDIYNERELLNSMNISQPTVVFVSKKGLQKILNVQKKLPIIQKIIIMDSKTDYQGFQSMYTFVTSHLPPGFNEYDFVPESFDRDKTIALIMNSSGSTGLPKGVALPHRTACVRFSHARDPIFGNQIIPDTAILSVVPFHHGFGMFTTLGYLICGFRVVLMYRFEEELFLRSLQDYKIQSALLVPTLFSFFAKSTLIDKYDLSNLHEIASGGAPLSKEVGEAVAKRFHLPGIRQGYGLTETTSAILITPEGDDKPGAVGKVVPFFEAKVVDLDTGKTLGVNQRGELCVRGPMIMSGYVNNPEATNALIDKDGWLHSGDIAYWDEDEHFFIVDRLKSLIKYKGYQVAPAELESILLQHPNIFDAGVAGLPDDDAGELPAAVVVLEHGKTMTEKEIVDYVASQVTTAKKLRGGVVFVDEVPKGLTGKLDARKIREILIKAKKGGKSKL

This assay deals with Luciferin 4-monooxygenase (Photinus pyralis) (UniProt P08659). The assay is described as follows: FLuc activators, initial screening, artefact control for FLuc-dependent activation tests, biochemical, ATPlite luminescence (AID 1027). Conditions: ATPlite luciferase biochemical, 10 min, at 10 µM, stronger effect = higher value, 0 = ATP-free wells, 1 = DMSO control. In a few lines: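 test system = cell-free luciferase reagent | medium = PBS as buffer for the ATP substrate | dosing = test compounds dosed from 2 mM stocks in 100% DMSO | incubation = 10 min at ambient temperature | detection = luminescence measurement of luciferase light output | benchmarks = low control with PBS replacing ATP, high control enzyme plus ATP without compound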
Take `O=C(O)CC(Cc1ccccc1)C(=O)Nc1ccc([N+](=O)[O-])cc1` (stereo not drawn): the activation factor is 1.1 (inactive). As to `CCC1CCCCN1C(=S)Nc1ccc(C(C)=O)cc1` (stereo not drawn), the activation factor is 1 (inactive).

For the compound `Cc1ccc(C)c(NC2=NCC(=O)N2c2ccc3c(c2)OCCO3)c1`, the activation factor is 1.1 (inactive). In the case of `COc1ccc(C(=O)Nc2ccc3nc(N4CCCCC4)cc(C)c3c2)cc1OC`, the activation factor was 1.1 (inactive). Then `NC(=O)c1ccccc1N(Cc1ccccc1)S(=O)(=O)c1ccccc1`, with 1 (inactive). Then `Cc1cccc(N2CCC(NCc3c(C(=O)N4CCCCC4)nc4c(C)cccn34)CC2)c1`, with 1 (inactive); and `COc1ccc(CCC(=O)OCC(=O)Nc2ccc(C)c(S(=O)(=O)N(C)C)c2)cc1`, with 1 (inactive); and `Cc1cccc(N2C(=O)SC(SC(=Nc3ccccc3)Nc3ccccc3)C2=O)c1` (stereo not drawn), with 1 (inactive). For `Cc1ccc(C(=O)N/C(=C\c2cccs2)C(=O)NCCc2ccccn2)cc1C` the value was 1 (inactive); for `COc1cccc(CC2(CO)CCCN(CC3=Cc4cc(OC)ccc4OC3)C2)c1` (stereo not drawn), 1.1 (inactive); for `Cc1ccc2[nH]c(C)c(CCNC(=O)NC3CCCCC3)c2c1`, 1 (inactive). In the case of `S=C(Nc1cccc(Br)c1)N1CCn2cccc2C1c1cccnc1` (stereo not drawn), the activation factor is 1.1 (inactive).

On to `NS(=O)(=O)c1ccc(N2C(=O)C3C4CC(C(Br)C4Br)C3C2=O)cc1` (stereo not drawn), for which the activation factor is 1 (inactive). Then `CCc1ccc(C2N3CC4([N+](=O)[O-])CN2CC([N+](=O)[O-])(C3)C4(C)C)cc1` (stereo not drawn), with 1.1 (inactive); and `Cc1nnc(SC(C)C(=O)Nc2ccc(S(=O)(=O)NC3CCCCC3)cc2)s1` (stereo not drawn), with 1.1 (inactive).

On to `Cc1ccc(C(=O)NC(=S)NCCN2CCOCC2)cc1`, for which the activation factor was 1.1 (inactive). For `CC(CO)N1CCS(=O)(=O)CC1` (stereo not drawn) the value was 1.1 (inactive); for `CC1CCCN(CCOCCOc2ccccc2-c2ccccc2)C1` (stereo not drawn), 1 (inactive). As to `Cc1noc(C)c1CCC(=O)O`, the activation factor was 1 (inactive). For `CCC1CCCCN1C(=O)CSc1nc2c(c(=O)n(C)c(=O)n2C)n1C` (stereo not drawn) the value was 1 (inactive); for `C=C(C)c1cccc(C(C)(C)NC(=O)NC2CCCC2)c1`, 1 (inactive); for `COc1ccc(CCCc2nnc(SCc3nc4ccccc4c(=O)[nH]3)n2C)cc1`, 1.1 (inactive). For `CCOC(=O)N1CCN(CCC(=O)Nc2cc(OC)ccc2OC)CC1` the value was 1 (inactive); for `Cc1ccc2nc(-c3ccc(NC(=O)CN(C)S(=O)(=O)c4ccccc4)cc3)sc2c1`, 0.7 (inactive). For `CC(C)(C)c1ccc(/C=C/C(=O)NC2CCS(=O)(=O)C2)cc1` (stereo not drawn) the value was 0.9 (inactive); for `O=C(COC(=O)c1ccccc1)Nc1cccc(S(=O)(=O)N2CCOCC2)c1`, 1.1 (inactive); for `NS(=O)(=O)c1ccc(CNC(=O)c2ccc(Cl)cc2[N+](=O)[O-])cc1`, 1 (inactive). As for `CCn1cc(/C=C2/SC(=S)NC2=O)c(C)n1`, the activation factor is 0.8 (inactive). For `COc1cccc(NC(=O)c2nn(-c3ccc(OC)cc3OC)c(=O)c3ccccc23)c1` the value was 1 (inactive).

For the compound `COc1cc(SC#N)ccc1N=Cc1c(C)[nH]n(-c2ccc(C)cc2)c1=O`, the activation factor was 0.9 (inactive). As to `CCN=C1S/C(=C\c2cc(Br)ccc2OCC(=O)OCC)C(=O)N1CC`, the activation factor is 1 (inactive).

For `CCc1cccc2c(=O)c(C(=O)NCCCOC)c[nH]c12`, the activation factor is 1 (inactive). Then `CS(=O)(=O)N(CC(=O)N1CCCC1)Cc1ccccc1`, with 1.1 (inactive); and `O=C(NCCNc1ccc([N+](=O)[O-])cc1)c1cccc2c(Br)cccc12`, with 1 (inactive).

Consider `Cc1ccc(SCCC(=O)NCc2ccccn2)cc1`, for which the activation factor is 1 (inactive). As to `Oc1ccc(Br)cc1C=Nc1ccc2[nH]ncc2c1`, the activation factor is 1 (inactive). For `CN(CC(=O)Nc1ccc(S(=O)(=O)N2CCCC2)cc1)Cc1ccc(Cl)c(Cl)c1` the value was 1 (inactive); for `CC(=O)n1c(C=Nc2ccccc2)c(O)c2ccccc21`, 0.4 (inactive); for `CC1Cc2ccccc2N1C1=CC(=O)CC(C)(C)C1` (stereo not drawn), 1.1 (inactive). In the case of `Cc1c(NC(=O)CCC2CCCCC2)cc(C(=O)N2CCOCC2)cc1[N+](=O)[O-]`, the activation factor was 1.1 (inactive).

Turning to `CCOCCCNCc1cc(Br)ccc1OCC`, the activation factor was 1 (inactive). For `O=C(CSc1ccccn1)Nc1nc2c(ccc3ccccc32)s1` the value was 1.1 (inactive); for `CCOc1ccc2nc(NC(=O)c3cc([N+](=O)[O-])ccc3N3CCOCC3)sc2c1`, 1 (inactive); for `COc1ccc(-c2nc(CN3CCN(c4ncccn4)CC3)c(C)o2)cc1C`, 1 (inactive). For `O=C(O)c1ccc2c(c1)C(=O)N(NC(=O)c1ccc(O)cc1)C2=O` the value was 1.1 (inactive); for `COC(=O)c1ccc(/C=N/OCC(=O)Nc2cc(F)ccc2F)cc1`, 1 (inactive). Then `CC(NC(=S)Nc1ccc(S(N)(=O)=O)cc1)c1ccc2c(c1)OCO2` (stereo not drawn), with 1.1 (inactive). For the compound `Cc1ccc(NC(=S)N2CCN(c3ncccn3)CC2)cc1C`, the activation factor was 1.1 (inactive).

Turning to `Cc1ccc(C(=O)O)cc1N1C(=O)CCCC1=O`, the activation factor was 1 (inactive).

For the compound `Cn1cc(CN2CCCC(CO)C2)c(-c2ccc(Oc3ccccc3)cc2)n1` (stereo not drawn), the activation factor was 1.1 (inactive). As for `COC(=O)c1ccc(CSc2nnc(N)s2)o1`, the activation factor was 1 (inactive). For `COc1ccc(CN2CCCC(C(=O)c3ccc(Cl)cc3)C2)cc1Cn1cncn1` (stereo not drawn) the value was 1 (inactive); for `O=C(CC1Nc2ccccc2NC1=O)Nc1ccccc1NC(=O)CC1Nc2ccccc2NC1=O` (stereo not drawn), 0.9 (inactive). For `CCN(CC(=O)NCCc1ccccc1)S(=O)(=O)c1ccc(C)cc1` the value was 1.1 (inactive); for `Cc1nc(N2CCCCC2)sc1C=O`, 1 (inactive). For the compound `C=CCn1c(SCC(=O)CC(=O)OCC)nc2cc(C(=O)N3CCC(C(N)=O)CC3)ccc2c1=O`, the activation factor was 1 (inactive). Then `COC(=O)c1c(NC(C)=O)sc(C(=O)Nc2ccccc2OC)c1C`, with 1 (inactive). `COc1cc(/C=N\NC(=O)c2nonc2N)c(OC)cc1Br`: the activation factor is 1 (inactive). Then `CCOC(=O)C1CCN(C(=O)/C=C/c2cc(OC)c(OC)c(OC)c2)CC1`, with 1 (inactive).

With `COc1ccc(S(=O)(=O)NC(C)C)cc1C(=O)NC1CCCCC1`, the activation factor was 1.1 (inactive). Then `COc1ccccc1C1SCCN1C(=O)c1ccc([N+](=O)[O-])cc1` (stereo not drawn), with 1 (inactive); and `CSc1nc(-c2ccccc2)nc(C(Cl)Cl)n1`, with 1.1 (inactive).

For the compound `Cc1nc(-c2ccccc2)sc1C(=O)/C=C/N(C)C`, the activation factor was 0.9 (inactive).

Consider `COc1ccc(/C=C/C2=CC(C)(C)NC(=S)N2)c(OC)c1`, for which the activation factor was 1 (inactive). Take `COc1cc(OC)nc(N/N=C(\c2ccccc2)c2ccncc2)n1`: the activation factor is 1 (inactive). For `CCn1ccnc1CN(C)Cc1nc(-c2ccc3c(c2)OCO3)no1` the value was 1 (inactive); for `CCOC(=O)Cc1csc(SCC(=O)NC(C)C23CC4CC(CC(C4)C2)C3)n1` (stereo not drawn), 1 (inactive). For `COc1ccc(C(=O)NC(=S)Nc2ccccc2N2CCN(S(C)(=O)=O)CC2)cc1OC` the value was 1.1 (inactive); for `N#C/C(=C(/O)COC(=O)COc1ccc(Cl)cc1)c1nc2ccccc2[nH]1`, 1 (inactive). For `O=C(Nc1ccc([N+](=O)[O-])cc1)C1CC12CCC2` (stereo not drawn) the value was 1 (inactive). In the case of `COC(=O)c1c(C)oc2ccc(N(C(=O)Oc3ccccc3)S(=O)(=O)c3ccccc3)cc12`, the activation factor was 1.1 (inactive). Then `Cc1ccc(Cl)cc1NC(=S)N(CCN(C)C)Cc1cccs1`, with 1.1 (inactive).

As to `Cc1cc(/C=N/NC(N)=O)c(C)n1C1CCCCC1`, the activation factor was 1 (inactive). Then `COC(=O)C(C)N=Cc1ccccc1` (stereo not drawn), with 1.1 (inactive). For `CN(c1ccccc1)S(=O)(=O)c1ccc(Cl)c(C(=O)NCCc2c[nH]c3ccccc23)c1` the value was 1 (inactive); for `COc1cccc(OC)c1C(=O)NC(=S)NCc1ccco1`, 1 (inactive). Then `CCn1c(/C=C/Nc2ccccc2)[n+](CC)c2ccc(C(=O)OCC(F)(F)F)cc21`, with 1 (inactive); and `CCOc1ccc(NC(=S)N2CCC(N(C)CC3CCCO3)CC2)cc1` (stereo not drawn), with 1 (inactive).

In the case of `Cc1nc(CN2CCN(C(=O)CCc3nnc(Cc4c[nH]c5ccccc45)o3)CC2)cs1`, the activation factor was 1 (inactive). As for `O=C(NCc1ccc(F)cc1)C(c1ccccc1)N(C(=O)c1csnn1)C1CC1` (stereo not drawn), the activation factor was 1.1 (inactive). For the compound `Cc1ccc(CC2S/C(=C(/C#N)C(=O)N3CCOCC3)N(c3ccccc3)C2=O)cc1` (stereo not drawn), the activation factor was 1.1 (inactive).

Regarding `C/C=N/NC(=O)CCCC(=O)N/N=C/C`, the activation factor is 1 (inactive). On to `C/C(=N/NS(=O)(=O)c1ccccc1)c1ccc(NC(=O)C(F)(F)F)cc1`, for which the activation factor is 1 (inactive). For `Cc1cc(OC(=O)c2ccccc2Cl)ccc1N1C(=O)CCC1=O` the value was 0.3 (inactive). Then `Cc1ccc(S(=O)(=O)N2CCN(CC(=O)N/N=C/c3ccc(Br)s3)CC2)cc1`, with 1.1 (inactive); and `O=C(c1ccc(S(=O)(=O)c2ccccc2)cc1)N1CCCCCC1`, with 1 (inactive); and `O=C1N/C(=C/c2cccs2)C(=O)N1Cc1ccc(F)cc1`, with 1 (inactive).

As for `CC1=CC=CN2C1=NC(=O)CC2(C)C(=O)N(CC(=O)NC1CCCC1)c1ccccc1C` (stereo not drawn), the activation factor was 1.1 (inactive). Then `Cc1cc(C)n(CCNC(=O)CC2C(=O)NCCN2Cc2ccc(C)o2)n1` (stereo not drawn), with 1 (inactive); and `O=C(NNC(=S)NCCCN1CCOCC1)c1ccncc1`, with 1.1 (inactive); and `COc1cc(/C=C/C(=O)N2c3ccccc3Sc3ccc(C(F)(F)F)cc32)cc(OC)c1OC`, with 1 (inactive). For `CC(=O)Nc1ccc(NC(=S)NC(=O)c2ccc([N+](=O)[O-])c(C)c2)cc1` the value was 0.9 (inactive). Then `O=C(COC(=O)C1CCN(S(=O)(=O)c2ccc3c(c2)OCCO3)CC1)Nc1ccccc1OC(F)F`, with 1 (inactive).

Take `CCc1ccc(OCC(=O)OCC(=O)c2c(N)n(C)c(=O)n(C)c2=O)cc1`: the activation factor was 1.1 (inactive). Then `O=C(c1ccc(-c2ccccc2)cc1)C1CCCN(C(=O)c2cncs2)C1` (stereo not drawn), with 1.1 (inactive); and `O=C(CSC1CC(=O)N(CCc2ccccc2)C1=O)Nc1ccc(Cl)cc1` (stereo not drawn), with 1 (inactive). For `CC(=O)Nc1ccc(Nc2nc3c(S(=O)(=O)c4ccc(C)c(C)c4)nnn3c3ccccc23)cc1` the value was 1 (inactive). For `COc1cccc(CNC(=O)Cc2csc(Nc3nc(=S)[nH]c4ccccc34)n2)c1` the value was 1.1 (inactive).
